Screening data from PubChem BioAssay.
CHOP inhibitor: inhibitors of CHOP induction in ER stress response | 220,000 compounds, 3.8% hits | CHO-K1 CHOP-promoter luciferase, tunicamycin-induced, 15-18 h | inhibition, % at 10 µM | AID 2732;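 active = compounds that reduced the stress-induced luciferase reporter signal by more than about 70% of percent inhibition, limit read from the data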;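 also: 0% = tunicamycin plus vehicle and 100% = wells without tunicamycin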
WT yeast gro inh: growth inhibition of WT yeast, mitochondrial fusion screen; mitochondrial fusion phenotypic screen, WT strain; inhibition, % at 10 µM; 190,000 compounds, 2.1% hits; in the data active = inhibition above about 58%; tested in S. cerevisiae
Tb MetRS inh: Trypanosoma brucei MetRS inhibition; purified T. brucei MetRS, ATP depletion, Kinase-Glo luminescence; inhibition, % at 11.9 µM; 360,000 compounds, 0.4% hits;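 active = inhibition above a per-plate cutoff of the control wells' mean inhibition plus 3 SD, cut at about 5.5% in these data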;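 also: 0% = DMSO wells median and 100% = median of wells with control inhibitor compound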
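Material: parasite MetRS enzyme / Replication: singlicate, one well per compound / Signal: luminescence of leftover ATP / Schedule: 2 h aminoacylation at 25 °C after 15 min preincubation / Medium: HEPES-MgCl2-KCl buffer plus DTT, spermine, BSA, pyrophosphatase / Doses: 11.9 µM single point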
MPTP block: inhibitors of mitochondrial permeability transition pore; inhibition, % at 10 µM; AID 602449; 360,000 compounds, 1.4% hits; isolated mouse mitochondria, Ca2+ swelling absorbance, 30 min;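 active = inhibition of 50% or more, scaled per plate between neutral and stimulator controls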;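 also: 0% = DMSO wells given calcium and 100% = 1 mM EGTA wells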
EBV gp42 inh: inhibitors of Epstein-Barr virus glycoprotein 42 | Fluorescence polarization binding assay, mP read-out | inhibition, % (tested at 21.74 µM) | 220,000 compounds, 0.42% hits | AID 1085; in the data active = inhibition above about 50%
Target sequence (Q1HVG2 whole entry, looked up): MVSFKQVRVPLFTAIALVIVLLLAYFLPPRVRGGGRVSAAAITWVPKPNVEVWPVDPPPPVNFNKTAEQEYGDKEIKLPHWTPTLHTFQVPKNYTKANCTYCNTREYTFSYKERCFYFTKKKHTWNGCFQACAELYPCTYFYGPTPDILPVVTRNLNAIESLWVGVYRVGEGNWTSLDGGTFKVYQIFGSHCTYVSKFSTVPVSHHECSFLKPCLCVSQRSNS
GRIN3A LBD mod: NR3A (human) ligand-binding domain modulation; NR3A LBD differential scanning fluorimetry, Tm shift; 0% = protein alone, 100% = glycine-bound protein; Tm shift relative to glycine control, % at 25 µM; 340,000 compounds, 2.5% hits; AID 1259313;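 active = melting temperature shift of at least 10% of the positive control shift, at one fixed dose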
Rh123 counter: Rhodamine 123 counter-screen of mitochondrial pore hits; shares compounds with MPTP block; isolated mitochondria, membrane potential, Rhodamine 123 fluorescence; inhibition, % at 10 µM; 5,000 compounds, 78% hits; AID 624504; in the data active = inhibition above about 22%;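 also: 0% = DMSO vehicle and 100% = positive control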
MPTP abs DR: dose response confirmation of mitochondrial permeability transition pore inhibitors; shares compounds with MPTP block; isolated mitochondria swelling, absorbance; IC50, µM; 780 compounds, 58% hits; in the data active = IC50 below about 20 µM
MPTP cs DR: MPTP inhibitor counter-screen activity, dose response | shares compounds with MPTP block | isolated mitochondria counterscreen, fluorescence read-out | IC50, µM | 780 compounds, 49% hits; in the data active = IC50 below about 80 µM
* = called active by the depositor; / = no result shown. Only some compounds are listed: those with a hit (about 6.4% of all), similar ones and a draw of the others.

SMILES	CHOP inhibitor	WT yeast gro inh	Tb MetRS inh	MPTP block	EBV gp42 inh	GRIN3A LBD mod	Rh123 counter	others
O=C(CSC1=NC(=O)C(c2ccccc2)C(=O)N1)Nc1cccc(Cl)c1 (stereo not drawn)	13	0	-2	5	10	-1	/
CNC(=O)Nc1ccc(Cl)cc1	-7	0	-1	96*	-5	-2	91*
Cc1cccnc1N(C(=O)Nc1cccc(Cl)c1)C1=NCC(C)(C)S1	-19	0	0	52*	-1	1	75*
CCOC(=O)[C@@H]1[C@H]2COc3ccccc3[C@H]2N2C(=O)N(c3ccc(C(F)(F)F)cc3)C(=O)[C@]12C	/	/	0	95*	/	-3	118*
CC1=NN(c2ccccc2)C(=O)/C1=C/c1ccc(Cl)cc1	/	/	-1	98*	/	3	84*
Cc1cccc(C)c1NC(=S)Nc1ccc(Cl)c(Cl)c1	13	80*	1	98*	3	-1	97*
O=C(O)CSc1nc(-c2ccccc2)nc2c1oc1ccccc12	12	-10	-1	1	4	2	/
CC(C)(C)c1ccc(S(=O)(=O)N2CCC(O)(c3ccc(Cl)cc3)CC2)cc1	0	/	3	84*	5	0	92*
CCOC(=O)Cn1nc(C)c(NC(=O)c2ccc(Cl)c([N+](=O)[O-])c2)c1C	4	-15	0	61*	-6	-2	77*
Cc1ccc(OCCCC(=O)NNC(=O)c2ccccn2)cc1	/	/	0	-1	/	0	/
Cc1ccc(O)c(N=Cc2cc(Cc3ccccc3)cc([N+](=O)[O-])c2O)c1	-15	3	0	64*	9	-9	55*
O=C(Nc1nc(-c2ccc(Cl)cc2)cs1)NC1CCCCC1	28	41	1	92*	-11	9	88*
CCc1cc(=S)n2c([nH]c3ccccc32)c1C#N	20	3	0	101*	-15	7	68*
O=C(Nc1ccc(OC(F)(F)F)cc1)Nc1cccc([N+](=O)[O-])c1	106*	80*	0	75*	4	13*	64*
Cc1noc(NS(=O)(=O)c2ccc(NC(=O)COc3ccc(Cl)cc3Cl)cc2)c1C	2	2	4	2	37	1	/
COc1ccc(NC(=O)c2cc(-c3cc(Cl)ccc3C)n[nH]2)c(OC)c1	/	/	0	0	/	/	/
COc1ccc(Nc2nc(NC(C)(C)C)nc(N3CCOCC3)n2)c(OC)c1	-7	38	-1	-2	16	0	/
S=C(Nc1ccc(Br)cc1)Nc1ccc2c(c1)OCCO2	/	/	0	81*	/	4	106*
CCCCC(=O)Nc1ccc(C(=O)c2ccccc2)cc1	-2	-9	0	-1	3	4	/
Cc1cc(NC(=O)c2cccnc2)ccc1NC(=O)c1cc2ccccc2o1	/	/	-1	0	/	4	/
Cc1ccc(OCCCCn2ccnc2C)c(C)c1	16	23	0	61*	-11	-1	27*
Fc1ccc(NC(=S)Nc2ccccc2OC(F)F)cc1Cl	8	62*	0	100*	15	5	76*
Cn1cc(CNCc2ccc(OC(F)(F)F)cc2)c(-c2ccc3c(c2)OCCO3)n1	61	-11	-1	102*	7	-1	96*
O=C(Nc1cc(Cl)cc(Cl)c1)C(NCCO)c1ccccc1 (stereo not drawn)	-8	-2	0	-1	-5	2	/
O=C(NC(NC(=S)Nc1ccc(Cl)cc1Cl)C(Cl)(Cl)Cl)c1cccc([N+](=O)[O-])c1 (stereo not drawn)	67	-18	0	94*	60*	21*	80*
SMILES	CHOP inhibitor	WT yeast gro inh	Tb MetRS inh	MPTP block	EBV gp42 inh	GRIN3A LBD mod	Rh123 counter	others
CC(=O)c1c(C)[nH]c(C(=O)OC(C)C(=O)Nc2ccc(C)c(S(=O)(=O)N3CCOCC3)c2)c1C (stereo not drawn)	/	/	0	1	/	-2	/
O=C(CN1CCC(C(=O)c2cccc(F)c2)CC1)NCc1cccs1	9	6	-1	0	2	-1	/
CCn1nc(C)cc1C(=O)n1nc(C)c(Sc2ncccn2)c1C	28	/	0	69*	-7	2	27*
CCCCn1c(=O)[nH]c2ccccc21	15	-6	0	-1	-21	2	/
COc1ccc(C(=O)CSc2[nH]c(=O)cc(C(F)(F)F)c2C#N)cc1	-1	/	0	85*	0	4	76*
O=C(Nc1ccc(Oc2cccc(C(F)(F)F)c2)nc1)c1cccs1	40	/	0	50*	8	-5	57*
Cc1cc(NC(=O)c2cc3cccc([N+](=O)[O-])c3[nH]2)ccc1F	-6	/	0	83*	-11	29*	69*
O=C(Nc1cccnc1)Nc1cccc([N+](=O)[O-])c1	/	/	2	62*	/	7	89*
CCC(C(=O)OCC(=O)NC(=O)c1ccccc1)c1ccccc1 (stereo not drawn)	/	/	-1	-1	/	2	/
c1ccc(Nc2nc(NCc3ccco3)c3ccccc3n2)cc1	47	/	2	76*	14	1	91*
CC1(C)C(=O)Nc2ccccc2N1C(=O)COC(=O)CSc1ccc(F)cc1	/	/	0	0	/	0	/
S=C(Nc1cccc(Cl)c1)Nc1ccccc1Oc1ccccc1	74*	52	1	91*	7	10	110*
CCCn1c(/C=N/Nc2nc3ccccc3[nH]2)nc2ccccc21	45	58*	3	90*	-19	-9	81*
NC(=O)CSc1nnc(COc2ccc3ccccc3c2)o1	/	/	-1	1	/	3	/
COc1ccc(OC)c(/C=C/c2ccnc3ccccc23)c1	/	/	0	0	/	-1	/
N#Cc1cccc(C#N)c1Oc1ccc(S(=O)(=O)Nc2ccc(Cl)cc2)cc1	48	/	0	77*	-5	10*	45*
FC(F)Oc1ccc(NC(=S)NCc2ccccc2)cc1Cl	45	58*	5	100*	7	-2	82*
COC(=O)C1Cc2c([nH]c3ccccc23)CN1 (stereo not drawn)	13	21	0	4	-6	4	/
